Compound activity from PubChem BioAssay.
SKKanGAS inh = blocks kanamycin growth of S. pyogenes SKKanGAS strain; inhibition, % at 7.5 µM; AID 1662; BacTiter-Glo, 6 h; 300,000 compounds, 1.3% hits;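 active = mean replicate score, as percent of positive control median, at least 50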;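 note: strain carries kanamycin resistance gene driven by streptokinase promoter and grows in 40 µg/ml kanamycin; loss of luminescence reflects streptokinase promoter inhibition or plain growth inhibition; 0% = median of DMSO wells and 100% = positive control at its reference dose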
Beta apoptosis = beta cell apoptosis inhibition. AID 435005. 300,000 compounds, 0.8% hits. INS-1E cytokine-induced death, ATP luminescence, 48 h; percent of positive-control rescue, neutral wells zero. protection from apoptosis, % (no concentration beside the values);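 active = Every replicate reaches about 75%, or at least half do and their mean reaches it too, limit read from the data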;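 note: 0% = cytokine-treated negative control wells and 100% = positive control rescue; higher means more ATP so stronger rescue from cytokine killing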
Mdm2 MdmX PPI = human Mdm2/MdmX binding inhibition. AID 485346. inhibition, % at 8 µM. O15151+Q00987. 330,000 compounds, 3% hits. SaOS-2 split-luciferase Mdm2/MdmX complementation, luminescence;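 active = inhibition of at least 50% at 8 µM in the primary screen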
Target sequence (O15151 whole entry, looked up): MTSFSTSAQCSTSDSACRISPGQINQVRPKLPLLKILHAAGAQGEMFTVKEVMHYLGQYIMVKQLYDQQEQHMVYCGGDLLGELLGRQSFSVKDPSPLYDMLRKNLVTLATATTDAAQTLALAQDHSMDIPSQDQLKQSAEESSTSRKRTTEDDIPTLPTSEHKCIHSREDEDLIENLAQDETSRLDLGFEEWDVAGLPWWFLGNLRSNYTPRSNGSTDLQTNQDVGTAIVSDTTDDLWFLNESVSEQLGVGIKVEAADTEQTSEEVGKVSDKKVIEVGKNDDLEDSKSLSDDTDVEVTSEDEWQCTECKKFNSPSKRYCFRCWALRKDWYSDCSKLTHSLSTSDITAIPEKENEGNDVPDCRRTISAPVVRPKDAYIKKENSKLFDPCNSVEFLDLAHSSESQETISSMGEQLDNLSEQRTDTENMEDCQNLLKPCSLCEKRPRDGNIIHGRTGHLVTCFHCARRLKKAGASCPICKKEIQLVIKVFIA
Target sequence (Q00987 whole entry, looked up): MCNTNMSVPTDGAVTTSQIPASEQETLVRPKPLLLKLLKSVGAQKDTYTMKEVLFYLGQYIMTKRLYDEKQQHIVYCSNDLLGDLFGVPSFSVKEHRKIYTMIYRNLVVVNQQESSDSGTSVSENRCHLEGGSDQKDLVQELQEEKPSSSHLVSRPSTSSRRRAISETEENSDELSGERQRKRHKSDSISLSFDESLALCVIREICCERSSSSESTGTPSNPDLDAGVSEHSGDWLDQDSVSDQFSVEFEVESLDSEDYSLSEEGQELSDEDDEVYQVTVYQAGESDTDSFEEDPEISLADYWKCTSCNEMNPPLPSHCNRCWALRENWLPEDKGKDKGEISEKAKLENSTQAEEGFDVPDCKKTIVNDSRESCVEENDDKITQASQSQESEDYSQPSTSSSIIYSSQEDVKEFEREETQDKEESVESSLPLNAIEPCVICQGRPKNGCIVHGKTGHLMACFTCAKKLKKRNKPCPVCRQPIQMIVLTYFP
UPR XBP1 act = activators of adaptive arm of unfolded protein response (XBP1); AID 463104; CHO-XBP1 luciferase reporter, IRE1-XBP1 UPR activation, luminescence; percent of tunicamycin response, DMSO as zero; activation, % at 20 µM; 330,000 compounds, 0.33% hits;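 active = versus positive control, 20 µM dose yields 30% or more activation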;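 note: 100% = tunicamycin at 10 µg/mL and 0% = DMSO only wells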
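Material – CHO cell line with stable XBP1 luciferase reporter · Buffer or medium – F12 plus 10% FBS · Compound – single point, 20 µM final compound, 1% DMSO · Schedule – 16-18 h cell attachment at 37 °C, then 6 h compound exposure · Signal – Steady-Glo luminescence read · Benchmarks – high control tunicamycin 10 µg/mL final, low control DMSO vehicle only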
UPR CHOP act = apoptotic UPR (CHOP) activation; CHO-CHOP luciferase reporter, luminescence; percent of tunicamycin response over DMSO baseline; activation, % at 10 µM; 330,000 compounds, 0.34% hits;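 active = at 10 µM dose, activation of 40% or more, normalized to positive control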;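 note: 100% = tunicamycin at 10 µg/mL and 0% = DMSO alone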
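Test system: CHO CHOP reporter cells. Input: 500 CHO-CHOP cells per well. Medium: F12 with 10% FBS. Technique: luciferase luminescence. Measure: percent activation relative to tunicamycin control. Dosing: 10 µM compound, 0.5% DMSO. Timing: 16-18 h cell attachment, then 6 h compound exposure, 37 °C.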
CSC inhib = blocks cancer stem cells | cancer stem cell-like cells viability, luminescence | inhibition, % at 7.5 µM | 300,000 compounds, 1.1% hits | AID 2717; in the data active = inhibition above about 75%; tested in HMLE shEcad cells
UPR XBP1 confirm = confirmation of adaptive unfolded protein response (XBP1) activators; shares compounds with UPR XBP1 act; activation, % at 20 µM; 1,000 compounds, 63% hits; CHO-XBP1 IRE1-XBP1 luciferase reporter, luminescence;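 active = reporter signal at least 30% of the positive control's activation in two or more of four replicate wells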;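 note: plate controls were DMSO negative control for no effect and tunicamycin 10 µg/mL positive control for full effect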
Active calls of the source: *; / = not tested or not shown; + = active, no number. Shown are actives, neighbours in structure and some others; about 4.8% of the full set was active somewhere.

SMILES	SKKanGAS inh	Beta apoptosis	Mdm2 MdmX PPI	UPR XBP1 act	UPR CHOP act	CSC inhib	UPR XBP1 confirm
CCc1ccc2[nH]c3nc(SCC(=O)NNC(=O)c4ccc(C(C)(C)C)cc4)nnc3c2c1	-4	20	46	60*	2	5	42*
Cc1c(O)cc2c(c1O)C(=O)CC(c1ccccc1)O2 (stereo not drawn)	3	13	-5	121*	12	77*	173*
CCOC(=O)c1nnc(-c2ccc(C)cc2)nc1Sc1cccc(Cl)c1	0	-6	44	48*	36	9	46*
CN(C)C(CNC(=O)c1ccc(S(=O)(=O)Nc2cccc(C(F)(F)F)c2)cc1)c1ccco1 (stereo not drawn)	0	-7	-4	1	2	-5	/
COc1ccccc1/C=N\NC(=O)c1ccc(COc2ccc(C)c(C)c2)o1	4	-6	-3	41*	2	0	0
COc1ccc(NC(=O)COC(=O)CCc2ccc(S(=O)(=O)N3CCOCC3)cc2)cc1OC	/	-2	22	-1	-1	-15	/
Cc1[nH]n(-c2ccccc2)c(=O)c1C(=O)c1ccc(Cl)cc1	8	-2	19	-2	2	25	/
COc1ccc(C(=O)O/N=C/c2c(C(F)(F)F)nn(C)c2SCc2ccccc2Cl)cc1	2	-12	36	62*	15	60	83*
COc1ccc(-c2c(C(C)=O)c(C)nc3sc4c(c23)NC(c2ccccc2)NC4=O)cc1 (stereo not drawn)	-3	7	47	60*	2	-11	12
CCCN(C(=O)CCOc1ccc(C(C)(C)C)cc1)c1c(N)n(Cc2ccccc2)c(=O)[nH]c1=O	-3	/	4	1	1	-4	/
Cc1cc(C)cc(-n2nnnc2SCC(=O)Nc2nc(-c3ccc(F)cc3)cs2)c1	-4	5	43	12	1	0	/
CC(=O)c1c(C)[nH]c(C(=O)OCc2c(F)cccc2Cl)c1C	2	-6	36	0	1	/	/
CCOC(=O)c1nnc(-c2ccccc2)nc1Sc1ccccc1Cl	2	-11	38	38*	10	58	68*
COC(=O)CSc1nc(N)c2c3c(sc2n1)C(c1ccccc1)SC(c1ccccc1)C3 (stereo not drawn)	41	69	35	38*	-7	+	14
CCOC(=O)c1nnc(-c2ccccc2)nc1Oc1ccc(Cl)cc1	-3	-5	29	72*	31	/	85*
O=C(Nc1nc(-c2cccnc2)cs1)c1cccc([N+](=O)[O-])c1	7	5	-3	31*	7	3	11
Cc1cnc(Nc2nc3ccccc3o2)nc1C(=O)Nc1cccc(C(F)(F)F)c1	21	9	38	45*	3	-12	9
NC(=S)N/N=C/c1ccc(C23CC4CC(CC(C4)C2)C3)cc1	100*	77*	46	60*	33	113*	64*
Cc1cc(C)c(C)c(S(=O)(=O)N2CCC(C(=O)NCCCN3CCCC3=O)CC2)c1C	/	5	7	1	0	/	/
Cc1nc(NC(=O)CSc2ccc(-c3nc4ccccc4[nH]3)cn2)sc1C	5	5	-22	54*	11	-8	85*
CC(C)OC(=O)C1Cc2ccccc2CN1S(=O)(=O)c1cccs1 (stereo not drawn)	0	-2	-12	1	1	-17	/
COc1ccc2c(COC(=O)[C@@H]3CCCN3S(=O)(=O)c3ccc(Cl)cc3)cc(=O)oc2c1	/	/	35	0	0	/	/
O=C(CSc1nnc(-c2cccs2)n1-c1ccccc1)c1ccc2c(c1)OCCO2	7	2	46	61*	15	/	22
CCOC(=O)c1sc(-c2ccccc2)cc1N	-4	-4	-57	2	4	3	/
CC(=O)Nc1ccc2c(c1)ncn2C	-5	-5	9	0	-1	2	/
